Here are results for 13 compounds from ChEMBL document CHEMBL3872212, “Synthesis, antimicrobial activity and advances in structure-activity relationships (SARs) of novel tri-substituted thiazole derivatives” (2016).

Common to all, as to format: functional
The test system of assay [1] is Bacillus spizizenii. As to the kind of experiment: Antibacterial activity against Bacillus subtilis ATCC 6633 at 200 ug/mL measured after 24 hrs by filter paper disc method. The note with it: ATCC 6633, 24 h, read-out: DIZ.
The test system of assay [2] is Staphylococcus aureus. As to the kind of experiment: Antibacterial activity against Staphylococcus aureus ATCC 19433 at 200 ug/mL measured after 24 hrs by filter paper disc method. The note with it: ATCC 19433, 24 h, read-out: DIZ.
The subject of assay [3] is Escherichia coli. The assay can be described thus: Antibacterial activity against Escherichia coli ATCC 8739 at 200 ug/mL measured after 24 hrs by filter paper disc method. To be noted: ATCC 8739, 24 h, read-out: DIZ.
In assay [4] the test system is Proteus vulgaris. As to the kind of experiment: Antibacterial activity against Proteus vulgaris […] at 200 ug/mL measured after 24 hrs by filter paper disc method. To be noted: read-out: DIZ.
The test system of assay [5] is Aspergillus niger. The assay can be described thus: Antifungal activity against Aspergillus niger MTCC 1881 at 200 ug/mL incubated at 4 degC for 24 hrs followed by subsequent incubation at 37.5 degC for 3 days by poisoned food method. To be noted: read-out: DIZ.
Assay [6] has as its system Aspergillus flavus. The assay can be described thus: Antifungal activity against Aspergillus flavus MTCC 1884 at 200 ug/mL incubated at 4 degC for 24 hrs followed by subsequent incubation at 37.5 degC for 3 days by poisoned food method. The note with it: read-out: DIZ.
For assay [7], the system named is Bacillus spizizenii. As to the kind of experiment: Antibacterial activity against Bacillus subtilis ATCC 6633 measured after 24 hrs by broth dilution method. A digest of the protocol: (§1)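 MIC is the lowest concentration that arrests growth of the organism.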
In assay [8] the test system is Staphylococcus aureus. As to the kind of experiment: Antibacterial activity against Staphylococcus aureus ATCC 19433 measured after 24 hrs by broth dilution method. In a few lines: as §1
Assay [9] has as its system Escherichia coli. As to the kind of experiment: Antibacterial activity against Escherichia coli ATCC 8739 measured after 24 hrs by broth dilution method. In a few lines: as §1
Assay [10] has as its system Proteus vulgaris. As to the kind of experiment: Antibacterial activity against Proteus vulgaris […] measured after 24 hrs by broth dilution method. In a few lines: as §1
The subject of assay [11] is Aspergillus niger. As to the kind of experiment: Antifungal activity against Aspergillus niger MTCC 1881 measured after 2 days by broth dilution method. A digest of the protocol: as §1
Assay [12] concerns Aspergillus flavus. As to the kind of experiment: Antifungal activity against Aspergillus flavus MTCC 1884 measured after 2 days by broth dilution method. In a few lines: as §1
Assay [13] concerns Bacillus spizizenii. As to the kind of experiment: Bactericidal activity against Bacillus subtilis ATCC 6633 measured after 24 hrs by broth dilution method. A digest of the protocol:
(§2)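 MBC/MFC is found by further steps carried out once the MIC has been determined.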

Assay [14] deals with Staphylococcus aureus. The assay can be described thus: Bactericidal activity against Staphylococcus aureus ATCC 19433 measured after 24 hrs by broth dilution method. In a few lines:
as §2

The test system of assay [15] is Escherichia coli. As to the kind of experiment: Bactericidal activity against Escherichia coli ATCC 8739 measured after 24 hrs by broth dilution method. In a few lines: as §2
The subject of assay [16] is Proteus vulgaris. As to the kind of experiment: Bactericidal activity against Proteus vulgaris […] measured after 24 hrs by broth dilution method. A digest of the protocol:
as §2

Assay [17] deals with Aspergillus niger. As to the kind of experiment: Fungicidal activity against Aspergillus niger MTCC 1881 measured after 2 days by broth dilution method. In a few lines: as §2
Assay [18] concerns Aspergillus flavus. The assay can be described thus: Fungicidal activity against Aspergillus flavus MTCC 1884 measured after 2 days by broth dilution method. A digest of the protocol: as §2
The subject of assay [19] is Escherichia coli. The assay can be described thus: Ratio of MBC to MIC for Escherichia coli ATCC 8739.
Assay [20] has as its system Aspergillus flavus. The assay can be described thus: Ratio of MFC to MIC for Aspergillus flavus MTCC 1884.
The subject of assay [21] is Bacillus spizizenii. As to the kind of experiment: Ratio of MBC to MIC for Bacillus subtilis ATCC 6633.
The subject of assay [22] is Staphylococcus aureus. The assay can be described thus: Ratio of MBC to MIC for Staphylococcus aureus ATCC 19433.
Assay [23] concerns Proteus vulgaris. As to the kind of experiment: Ratio of MBC to MIC for Proteus vulgaris […].
The subject of assay [24] is Aspergillus niger. The assay can be described thus: Ratio of MFC to MIC for Aspergillus niger MTCC 1881.

Each structure is given as a SMILES string. In brackets after ≈: the same amount, converted by molar mass.

Regarding `Cc1nc(-c2ccc(-c3ccc(C(F)(F)F)cc3)cc2)c(C)s1`, the zone of inhibition at 200 µg/mL in assay [1] was found to be 5.37 mm; in assay [2], 7.86 mm; in assay [3], 8.7 mm; in assay [4], 6.91 mm.

On to `Cc1nc(-c2ccc(-c3ccc(I)cc3)cc2)c(C)s1`, for which the zone of inhibition at 200 µg/mL was 12.1 mm in assay [1]; 14.8 mm in assay [2]; 16.2 mm in [3]; 15.1 mm in assay [4]; 8 mm in assay [5]; 9.57 mm in assay [6].

As to `COc1ccc(-c2ccc(-c3nc(C)sc3C)cc2)cc1`, the zone of inhibition at 200 µg/mL in [1] turned out to be 22.1 mm; in assay [2], 25.5 mm; in [3], 27.1 mm; in assay [4], 21.6 mm; in [5], 23.4 mm; in [6], 24.9 mm. The MIC amounted to 6.25 µg/mL (≈ 21.2 µM) in assay [7]; 50 µg in assay [8]; 12.5 µg in assay [9]; 25 µg in [10]; 12.5 µg in assay [11]; 25 µg/mL (≈ 84.6 µM) in assay [12]. Besides, the MBC is 100 µg in assay [13], >200 µg in [14], 25 µg in [15] and 100 µg in [16]. For the same compound, the MFC was 100 µg in assay [17] and 50 µg in assay [18]. The Ratio in assay [19] and in assay [20] was 2 each time.

In the case of `O=C(O)c1cn(C2CC2)c2cc(N3CCNCC3)c(F)cc2c1=O` [CIPROFLOXACIN], the zone of inhibition at 200 µg/mL in [1] is 25.5 mm; in assay [2], 27 mm; in [3] it was 29.8 mm; in assay [4], 23.2 mm. For the same compound, the MIC in assay [7] was found to be 6.25 µg/mL (≈ 18.9 µM); in assay [8], 6.25 µg; in assay [9], 6.25 µg.

With `Cc1nc(-c2ccc(-c3ccc(O)cc3)cc2)c(C)s1`, the zone of inhibition at 200 µg/mL in assay [1] worked out at 17.7 mm; in assay [2] it was 19.2 mm; in assay [3], 21.1 mm; in [4] it was 20 mm; in assay [5], 13.6 mm; in assay [6] it was 15.3 mm. In addition, the MIC in assay [8] was determined as 25 µg; in assay [9], 25 µg; in [10] it was 50 µg; in assay [11] it was 50 µg; in assay [12] it was 25 µg/mL (≈ 88.8 µM). Besides, the MBC in assay [13] was 200 µg; in assay [14], 100 µg; in [15] it was >200 µg; in assay [16] it was 200 µg. In addition, the MFC in [17] amounted to 200 µg; in assay [18], 100 µg. Moreover, the Ratio in [21], in [22], in [19], in [23], in [24] and in assay [20] was >2 throughout.

For `COc1ccc(-c2ccc(-c3nc(C)sc3C)cc2)cc1OC`, the zone of inhibition at 200 µg/mL in assay [1] worked out at 22 mm; in [2] it was 24.1 mm; in assay [3], 25.6 mm; in [4], 20.9 mm; in assay [5], 22.5 mm; in assay [6], 24.2 mm. Moreover, the MIC turned out to be 12.5 µg/mL (≈ 38.4 µM) in assay [7]; 25 µg in [8]; 50 µg in assay [9]; 25 µg in assay [10]; 25 µg in assay [11]. The MBC turned out to be 100 µg in assay [13], 50 µg in assay [14], 200 µg in assay [15] and 100 µg in assay [16]. Moreover, the MFC in [17] worked out at 100 µg; in [18] it was 200 µg. For the same compound, the Ratio in assay [22] and in assay [23] was 2 each time.

Regarding `CC(=O)N1CCN(c2ccc(OCC3COC(Cn4ccnc4)(c4ccc(Cl)cc4Cl)O3)cc2)CC1` (stereo not given) [KETOCONAZOLE], the zone of inhibition at 200 µg/mL was 25.4 mm in assay [5] and 28.4 mm in assay [6]. The MIC in assay [11] was determined as 6.25 µg; in assay [12] it was 12.5 µg/mL (≈ 23.5 µM).

With `COc1cccc(-c2ccc(-c3nc(C)sc3C)cc2)c1`, the zone of inhibition at 200 µg/mL in assay [1] amounted to 15.2 mm; in assay [2], 17.5 mm; in assay [3] it was 19.2 mm; in assay [4] it was 18.8 mm; in assay [5], 6.32 mm; in assay [6] it was 9.11 mm.

Consider `Cc1nc(-c2ccc(-c3cccc(C=O)c3)cc2)c(C)s1`, for which the zone of inhibition at 200 µg/mL in assay [1] worked out at 6.65 mm; in assay [2], 8.02 mm; in [3], 9.56 mm; in assay [4] it was 7.39 mm; in [5], 3.92 mm; in assay [6] it was 6.29 mm.

Regarding `Cc1nc(-c2ccc(-c3ccc(CO)cc3)cc2)c(C)s1`, the zone of inhibition at 200 µg/mL in [1] turned out to be 20 mm; in [2] it was 21.6 mm; in [3] it was 23.8 mm; in assay [4], 17.6 mm; in assay [5], 14.5 mm; in [6] it was 17.1 mm. For the same compound, the MIC was determined as 12.5 µg in assay [8]; 25 µg in assay [9]; 100 µg in assay [10]; 25 µg in assay [11]; 25 µg/mL (≈ 84.6 µM) in [12]. The MBC is 100 µg in assay [13], >200 µg in assay [14], 100 µg in [15] and >200 µg in [16]. The MFC was found to be 200 µg in [17] and 100 µg in assay [18]. Moreover, the Ratio in assay [21], in assay [22], in assay [19], in [23], in assay [24] and in assay [20] was >2 throughout.

With `Cc1cc(C)c(-c2ccc(-c3nc(C)sc3C)cc2)c(C)c1`, the zone of inhibition at 200 µg/mL was 24.6 mm in [1]; 26.1 mm in [2]; 28 mm in assay [3]; 22.1 mm in assay [4]; 25.2 mm in assay [5]; 27.8 mm in assay [6]. The MIC in assay [7] was 6.25 µg/mL (≈ 20.3 µM); in assay [8], 25 µg; in assay [9], 6.25 µg; in [10], 12.5 µg; in assay [11], 6.25 µg; in [12], 12.5 µg/mL (≈ 40.7 µM). The MBC is 50 µg in [13], 100 µg in assay [14], 12.5 µg in [15] and 50 µg in [16]. For the same compound, the values for the MFC in assay [17] and in assay [18] were 100 µg and 25 µg, respectively. The Ratio in [19] and in [20] was 2 throughout.

As for `Cc1nc(-c2ccc(-c3ccc(F)c(C)c3)cc2)c(C)s1`, the zone of inhibition at 200 µg/mL in assay [1] is 14.6 mm; in assay [2], 16.4 mm; in assay [3], 18.1 mm; in assay [4], 15.2 mm; in [6] it was 5.63 mm.

As for `Cc1ccc(-c2ccc(-c3nc(C)sc3C)cc2)cc1`, the zone of inhibition at 200 µg/mL is 21.1 mm in assay [1]; 23.1 mm in [2]; 24.2 mm in assay [3]; 19.5 mm in assay [4]; 19.7 mm in assay [5]; 21.3 mm in assay [6]. The MIC in assay [8] turned out to be 100 µg; in [9] it was 12.5 µg; in assay [10] it was 50 µg; in assay [11] it was 25 µg; in [12], 25 µg/mL (≈ 89.5 µM). Further, the MBC is 100 µg in assay [13], >200 µg in assay [14], 100 µg in [15] and 100 µg in assay [16]. Moreover, the MFC in [17] is >200 µg; in [18] it was 100 µg.
